Source: PMC6737205 (International Journal of Nanomedicine, 2019)

Legend:
Parameters in all cases: species or system mouse
Conditions in all cases: S180 mice, oral, RGDV-gemcitabine 8.4 μmol/kg/day, gemcitabine 84 μmol/kg/day, every 3 days for 12 days, n=12
[1] = In vivo serum ALT/GPT assay
Method in brief: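 Serum came from male ICR mice bearing subcutaneous S180 tumours (1×10^7 cells, right armpit). Blood was taken 3 hrs after the last oral dose, with saline 10 mL/kg/day as vehicle, and spun at 1000 rpm, 4°C, 10 mins. Serum was incubated with kit matrix at 37°C for 30 mins, then dinitrophenylhydrazine at 37°C for 20 mins, then 0.4 M NaOH. Read at 510 nm; ALT from a standard curve.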

[2] = In vivo serum AST/GOT assay
[3] = In vivo serum Cr assay
Method in brief: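 Creatinine was measured with an enzymatic kit on serum from S180 tumour-bearing mice, with blood spun at 1000 rpm, 4°C, 10 mins. Serum plus enzyme solution A was incubated at 37°C for 5 mins and read at 546 nm (A1). After a further 30 mins at 37°C, enzyme solution B was added, incubated 5 mins, and read again at 546 nm (A2). Cr was calculated from the two readings.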

[4] = In vivo serum BUN assay
Method in brief: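 BUN was measured by a kit immunoassay on serum from S180 tumour-bearing mice, with blood spun at 3000 rpm, 4°C, 10 mins. Serum was incubated with anti-BUN antibody and streptavidin-HRP at 37°C for 60 mins, then washed 5 times. Chromogen was added at 37°C for 15 mins in the dark, then stop solution. Read at 450 nm within 15 mins; BUN from a standard curve.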

Question: For `Nc1ccn([C@@H]2O[C@H](CO)[C@@H](O)C2(F)F)c(=O)n1` [gemcitabine], which “serum ALT/GPT compared with NS-treated mice” value [1] is on record?
Answer: significantly higher than those of NS-treated mice

Question: What about the “serum AST/GOT compared with NS-treated mice” value [2] of the same molecule?
Answer: significantly higher than those of NS-treated mice

Question: And the “serum Cr compared with NS-treated mice” value [3]?
Answer: significantly higher than those of NS-treated mice

Question: What about the “serum BUN compared with NS-treated mice” value [4] of the same molecule?
Answer: significantly higher than those of NS-treated mice
